Measured values reported in ChEMBL document CHEMBL1125344, “(Pyridylcyanomethyl)piperazines as orally active PAF antagonists” (J Med Chem, 1992).

What was measured:
[1] = biological target: Platelet-activating factor receptor (Rattus norvegicus) (UniProt P46002); test: In vivo dose administered intravenously to inhibit PAF-induced hypotension (PAF-Antagonistic activity) in normotensive rats by 56%.; type: functional, organism-based
In short: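 Male Sprague-Dawley rats, 180-220 g, anesthetized with sodium pentobarbital ip; blood pressure recorded from left carotid artery. Compound given iv in saline (1 mL/kg) via femoral vein 3 min before PAF 0.5 μg/kg iv; initial dose 5 mg/kg. Percentage inhibition of PAF-induced hypotension calculated versus vehicle-treated controls.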

[2] = biological target: Platelet-activating factor receptor (Mus musculus) (UniProt Q62035); test: Oral dose required to inhibit PAF-induced mortality (PAF-Antagonistic activity)in mice by 50%.; type: functional; conditions: Mus sp.
In short: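 Male Swiss mice, 22-26 g, in groups of 10. Compound or saline given po (20 mL/kg) 60 min before C18-PAF 100 µg/kg plus propranolol 1 mg/kg by tail vein. ID50 from percent inhibition of mortality versus controls.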

[3] = biological target: Platelet-activating factor receptor (Rattus norvegicus) (UniProt P46002); test: In vivo dose administered intravenously to inhibit PAF-induced hypotension (PAF-Antagonistic activity) in normotensive rats by 57%.; type: functional, organism-based

Sequence of Platelet-activating factor receptor (Rattus norvegicus) (P46002 whole entry): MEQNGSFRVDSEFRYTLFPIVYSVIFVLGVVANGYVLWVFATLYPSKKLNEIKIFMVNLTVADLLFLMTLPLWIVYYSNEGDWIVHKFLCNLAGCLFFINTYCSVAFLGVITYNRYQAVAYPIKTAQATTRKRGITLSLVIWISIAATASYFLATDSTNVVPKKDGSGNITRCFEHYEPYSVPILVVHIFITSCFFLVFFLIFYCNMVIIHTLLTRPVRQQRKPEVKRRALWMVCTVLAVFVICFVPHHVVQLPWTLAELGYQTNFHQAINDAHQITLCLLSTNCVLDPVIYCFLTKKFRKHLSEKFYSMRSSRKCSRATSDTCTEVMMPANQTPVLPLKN
Sequence of Platelet-activating factor receptor (Mus musculus) (Q62035 whole entry): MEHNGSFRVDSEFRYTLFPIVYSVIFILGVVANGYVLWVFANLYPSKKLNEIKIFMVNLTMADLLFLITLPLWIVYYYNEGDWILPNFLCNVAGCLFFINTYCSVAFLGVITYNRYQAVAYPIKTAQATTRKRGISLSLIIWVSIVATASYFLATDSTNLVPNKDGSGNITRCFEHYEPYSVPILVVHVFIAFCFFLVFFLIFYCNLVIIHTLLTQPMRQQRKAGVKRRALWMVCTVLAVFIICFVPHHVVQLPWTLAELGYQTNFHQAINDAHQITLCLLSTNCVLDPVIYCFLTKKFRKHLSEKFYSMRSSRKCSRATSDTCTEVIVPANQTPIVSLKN

| SMILES | ID50 [1] | ID50 [2] | ID50 [3] |
| --- | --- | --- | --- |
| N#CC(c1cccnc1)N1CCN(C(=O)Cc2ccc3ccccc3c2)CC1 (stereo not drawn) | 5 mg/kg | – | – |
| N#CC(c1cccnc1)N1CCN(C(=O)CCCc2ccccc2)CC1 (stereo not drawn) | – | 50 mg/kg | 5 mg/kg |
